# According to ChEMBL document CHEMBL1123237 (J Med Chem, 1986):
# Columns and labels:
# Format in all cases: functional, Artery
# Rattus norvegicus [1] = assay: Baseline mean aortic blood pressure in conscious renal (1clip/2kidney) hypertensive rats at dose 1 mg/kg administered orally.
# Procedure, shortened: (§1)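 Oral dosing in rats cannulated for aortic blood pressure monitoring. Only rats with mean aortic pressure >160 mmHg were used; they weighed 280-320 g at cannulation. Rats had free access to standard chow and tap water on a 12-h dark/12-h light cycle. The value is the pre-dose mean aortic pressure, given as mean ± 1 SEM; 3-6 rats per dose.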
# Rattus norvegicus [2] = assay: Maximum change aortic blood pressure in conscious renal (1clip/2kidney) hypertensive rats at dose 1 mg/kg administered orally at 4 hr.; settings: route oral
# Rattus norvegicus [3] = assay: Baseline mean aortic blood pressure in conscious renal (1clip/2kidney) hypertensive rats at dose 10 mg/kg administered orally.; procedure, shortened: as §1
# Rattus norvegicus [4] = assay: Baseline mean aortic blood pressure in conscious renal (1clip/2kidney) hypertensive rats at dose 3 mg/kg administered orally.; procedure, shortened: as §1
# Rattus norvegicus [5] = assay: Baseline mean aortic blood pressure in conscious renal (1clip/2kidney) hypertensive rats at dose 0.3 mg/kg administered orally.; procedure, shortened: as §1
# Rattus norvegicus [6] = assay: Maximum change aortic blood pressure in conscious renal (1clip/2kidney) hypertensive rats at dose 10 mg/kg administered orally at 5 hr; settings: route oral
# Rattus norvegicus [7] = assay: Maximum change aortic blood pressure in conscious renal (1clip/2kidney) hypertensive rats at dose 0.3 mg/kg administered orally at 10 hr.; settings: route oral
# Rattus norvegicus [8] = assay: Maximum change aortic blood pressure in conscious renal (1clip/2kidney) hypertensive rats at dose 3 mg/kg administered orally at 5 hr.; settings: route oral
# Rattus norvegicus [9] = assay: Maximum change aortic blood pressure in conscious renal (1clip/2kidney) hypertensive rats at dose 30 mg/kg administered orally at 9 hr.; settings: route oral
# Rattus norvegicus [10] = assay: Baseline mean aortic blood pressure in conscious renal (1clip/2kidney) hypertensive rats at dose 30 mg/kg administered orally.; procedure, shortened: as §1
# Rattus norvegicus [11] = assay: Maximum change aortic blood pressure in conscious renal (1clip/2kidney) hypertensive rats at dose 1 mg/kg administered orally at 7 hr.; settings: route oral
# Rattus norvegicus [12] = assay: Maximum change aortic blood pressure in conscious renal (1clip/2kidney) hypertensive rats at dose 10 mg/kg administered orally at 5 hr.; settings: route oral
# Rattus norvegicus [13] = assay: Maximum change aortic blood pressure in conscious renal (1clip/2kidney) hypertensive rats at dose 3 mg/kg administered orally at 2 hr.; settings: route oral
# Rattus norvegicus [14] = assay: Maximum change aortic blood pressure in conscious renal (1clip/2kidney) hypertensive rats at dose 30 mg/kg administered orally at 10 hr; settings: route oral
# Rattus norvegicus [15] = assay: Maximum change aortic blood pressure in conscious renal (1clip/2kidney) hypertensive rats at dose 30 mg/kg administered orally at 8 hr.; settings: route oral
# Rattus norvegicus [16] = assay: Maximum change aortic blood pressure in conscious renal (1clip/2kidney) hypertensive rats at dose 10 mg/kg administered orally at 10 hr.; settings: route oral
# Rattus norvegicus [17] = assay: Maximum change aortic blood pressure in conscious renal (1clip/2kidney) hypertensive rats at dose 1 mg/kg administered orally at 1 hr; settings: route oral
# Rattus norvegicus [18] = assay: Baseline mean aortic blood pressure in conscious renal (1clip/2kidney) hypertensive rats at dose 1 mg/kg administered orally; settings: route oral; procedure, shortened: as §1
# Rattus norvegicus [19] = assay: Maximum change aortic blood pressure in conscious renal (1clip/2kidney) hypertensive rats at dose 1 mg/kg administered orally at 10 hr; settings: route oral
# Rattus norvegicus [20] = assay: Baseline mean aortic blood pressure in conscious renal (1clip/2kidney) hypertensive rats at dose 30 mg/kg administered orally; settings: route oral; procedure, shortened: as §1
# Rattus norvegicus [21] = assay: Maximum change aortic blood pressure in conscious renal (1clip/2kidney) hypertensive rats at dose 0.3 mg/kg administered orally at 5 hr.; settings: route oral
# Rattus norvegicus [22] = assay: Maximum change aortic blood pressure in conscious renal (1clip/2kidney) hypertensive rats at dose 10 mg/kg administered orally at 4 hr.; settings: route oral
# Rattus norvegicus [23] = assay: Maximum change aortic blood pressure in conscious renal (1clip/2kidney) hypertensive rats at dose 1 mg/kg administered orally at 8 hr.; settings: route oral
# Rattus norvegicus [24] = assay: Maximum change aortic blood pressure in conscious renal (1clip/2kidney) hypertensive rats at dose 10 mg/kg administered orally at 6 hr.; settings: route oral
# Rattus norvegicus [25] = assay: Maximum change aortic blood pressure in conscious renal (1clip/2kidney) hypertensive rats at dose 3 mg/kg administered orally at 8 hr.; settings: route oral
# Rattus norvegicus [26] = assay: Maximum change aortic blood pressure in conscious renal (1clip/2kidney) hypertensive rats at dose 30 mg/kg administered orally; settings: route oral
# Rattus norvegicus [27] = assay: Maximum change aortic blood pressure in conscious renal (1clip/2kidney) hypertensive rats at dose 0.3 mg/kg administered orally at 2 hr.; settings: route oral
# Rattus norvegicus [28] = assay: Maximum change aortic blood pressure in conscious renal (1clip/2kidney) hypertensive rats at dose 30 mg/kg administered orally at 6 hr; settings: route oral
# Rattus norvegicus [29] = assay: Maximum change aortic blood pressure in conscious renal (1clip/2kidney) hypertensive rats at dose 30 mg/kg administered orally at 6 hr.; settings: route oral
# Rattus norvegicus [30] = assay: Maximum change aortic blood pressure in conscious renal (1clip/2kidney) hypertensive rats at dose 1 mg/kg administered orally at 9 hr.; settings: route oral
# Rattus norvegicus [31] = assay: Maximum change aortic blood pressure in conscious renal (1clip/2kidney) hypertensive rats at dose 3 mg/kg administered orally at 6 hr.; settings: route oral
# Rattus norvegicus [32] = assay: Maximum change aortic blood pressure in conscious renal (1clip/2kidney) hypertensive rats at dose 1 mg/kg administered orally at 6 hr.; settings: route oral
smiles,measurement,setting,value
CCOC(=O)[C@H](CCc1ccccc1)N[C@@H](C)C(=O)N1Cc2ccccc2C[C@H]1C(=O)O,MABP,Rattus norvegicus [1],196 mmHg
same,MABP,Rattus norvegicus [2],-54 mmHg
same,MABP,Rattus norvegicus [3],181 mmHg
same,MABP,Rattus norvegicus [4],188 mmHg
same,MABP,Rattus norvegicus [5],157 mmHg
same,MABP,Rattus norvegicus [6],-87 mmHg
same,MABP,Rattus norvegicus [7],-50 mmHg
same,MABP,Rattus norvegicus [8],-62 mmHg
C[C@H](N[C@@H](CCc1ccccc1)C(=O)O)C(=O)N1Cc2ccccc2C[C@H]1C(=O)O,MABP,Rattus norvegicus [1],199 mmHg
same,MABP,Rattus norvegicus [9],-89 mmHg
same,MABP,Rattus norvegicus [3],199 mmHg
same,MABP,Rattus norvegicus [10],192 mmHg
same,MABP,Rattus norvegicus [11],-44 mmHg
same,MABP,Rattus norvegicus [4],199 mmHg
same,MABP,Rattus norvegicus [12],-76 mmHg
same,MABP,Rattus norvegicus [13],-45 mmHg
CCOC(=O)[C@@H](CCc1ccccc1)N[C@@H](C)C(=O)N1Cc2ccccc2C[C@H]1C(=O)O,MABP,Rattus norvegicus [10],172 mmHg
same,MABP,Rattus norvegicus [14],-11 mmHg
CCOC(=O)[C@@H](CCc1ccccc1)N[C@@H](C)C(=O)N1Cc2cc(OC)c(OC)cc2C[C@H]1C(=O)O,MABP,Rattus norvegicus [15],-15 mmHg
same,MABP,Rattus norvegicus [10],177 mmHg
CCOC(=O)[C@H](CCc1ccccc1)N[C@@H](C)C(=O)N1Cc2ccccc2C[C@@H]1C(=O)O,MABP,Rattus norvegicus [9],-20 mmHg
same,MABP,Rattus norvegicus [10],187 mmHg
CCOC(=O)[C@H](CCc1ccccc1)N[C@@H](C)C(=O)N1Cc2ccccc2[C@H]1C(=O)O,MABP,Rattus norvegicus [3],200 mmHg
same,MABP,Rattus norvegicus [16],-80 mmHg
CC(CS)C(=O)N1Cc2ccccc2CC1C(=O)O (stereo unspecified),MABP,Rattus norvegicus [1],185 mmHg
same,MABP,Rattus norvegicus [17],-45 mmHg
CCOC(=O)[C@H](CCc1ccccc1)N[C@@H](C)C(=O)N1Cc2cc(OC)c(OC)cc2C[C@@H]1C(=O)O,MABP,Rattus norvegicus [15],-16 mmHg
same,MABP,Rattus norvegicus [10],178 mmHg
CCOC(=O)C(CCc1ccccc1)NC(C)C(=O)N1Cc2ccccc2CC1C(=O)OCC (stereo unspecified),MABP,Rattus norvegicus [18],208 mmHg
same,MABP,Rattus norvegicus [19],-69 mmHg
O=C(O)C1c2ccccc2CN1C(=O)CCS (stereo unspecified),MABP,Rattus norvegicus [20],174 mmHg
same,MABP,Rattus norvegicus [14],-15 mmHg
CCOC(=O)[C@H](CCc1ccccc1)N[C@@H](C)C(=O)N1CCC[C@H]1C(=O)O,MABP,Rattus norvegicus [1],175 mmHg
same,MABP,Rattus norvegicus [3],199 mmHg
same,MABP,Rattus norvegicus [21],-79 mmHg
same,MABP,Rattus norvegicus [22],-112 mmHg
same,MABP,Rattus norvegicus [23],-43 mmHg
same,MABP,Rattus norvegicus [4],200 mmHg
same,MABP,Rattus norvegicus [5],201 mmHg
same,MABP,Rattus norvegicus [8],-112 mmHg
COc1cc2c(cc1OC)CN(C(=O)C(C)NC(CCc1ccccc1)C(=O)O)C(C(=O)O)C2 (stereo unspecified),MABP,Rattus norvegicus [1],199 mmHg
same,MABP,Rattus norvegicus [24],-52 mmHg
same,MABP,Rattus norvegicus [3],199 mmHg
same,MABP,Rattus norvegicus [15],-107 mmHg
same,MABP,Rattus norvegicus [10],181 mmHg
same,MABP,Rattus norvegicus [25],-52 mmHg
same,MABP,Rattus norvegicus [23],-20 mmHg
same,MABP,Rattus norvegicus [4],199 mmHg
CC(NC(CCc1ccccc1)C(=O)O)C(=O)N1Cc2ccccc2C1C(=O)O (stereo unspecified),MABP,Rattus norvegicus [25],-74 mmHg
same,MABP,Rattus norvegicus [4],195 mmHg
CC(CS)C(=O)N1Cc2ccccc2C1C(=O)O (racemic),MABP,Rattus norvegicus [20],165 mmHg
same,MABP,Rattus norvegicus [26],0 mmHg
C[C@H](CS)C(=O)N1CCC[C@H]1C(=O)O [CAPTOPRIL],MABP,Rattus norvegicus [27],-25 mmHg
CCOC(=O)C(CCc1ccccc1)N1C(=O)C2Cc3ccccc3CN2C(=O)C1C (stereo unspecified) [DIKETOPIPERAZINE DERIVATIVE OF QUINAPRIL],MABP,Rattus norvegicus [20],186 mmHg
same,MABP,Rattus norvegicus [28],-28 mmHg
C[C@H](N[C@@H](CCc1ccccc1)C(=O)O)C(=O)N1CCC[C@H]1C(=O)O [ENALAPRILAT ANHYDROUS],MABP,Rattus norvegicus [1],188 mmHg
same,MABP,Rattus norvegicus [29],-70 mmHg
same,MABP,Rattus norvegicus [24],-57 mmHg
same,MABP,Rattus norvegicus [3],188 mmHg
same,MABP,Rattus norvegicus [10],176 mmHg
same,MABP,Rattus norvegicus [4],188 mmHg
same,MABP,Rattus norvegicus [30],-51 mmHg
same,MABP,Rattus norvegicus [13],-54 mmHg
CCOC(=O)[C@H](CCc1ccccc1)N[C@@H](C)C(=O)N1Cc2cc(OC)c(OC)cc2C[C@H]1C(=O)O [MOEXIPRIL],MABP,Rattus norvegicus [1],182 mmHg
same,MABP,Rattus norvegicus [24],-113 mmHg
same,MABP,Rattus norvegicus [3],205 mmHg
same,MABP,Rattus norvegicus [21],-41 mmHg
same,MABP,Rattus norvegicus [31],-39 mmHg
same,MABP,Rattus norvegicus [4],179 mmHg
same,MABP,Rattus norvegicus [5],201 mmHg
same,MABP,Rattus norvegicus [32],-43 mmHg
